# From PubChem BioAssay
# A selection: hits, their analogues and other compounds. The true share with any hit is near 3.5%.
# MrgX1 ag – agonists of human MrgX1 receptor, primary screen, HEK293 cells, Fluo-4 calcium flux; Mas-related G-protein coupled receptor member X1 (Homo sapiens), Q96LB2; Fluo-4 calcium fluorescence, agonist mode; hits give high values; B-score at 10 µM; 0.44% of 310,000 active; AID 588627, 2011;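 active = calcium response B-score plate-corrected fluorescence ratio at least 3 library SD, with starting fluorescence B-score inside 5 SD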
# Target sequence (Q96LB2 whole entry, looked up): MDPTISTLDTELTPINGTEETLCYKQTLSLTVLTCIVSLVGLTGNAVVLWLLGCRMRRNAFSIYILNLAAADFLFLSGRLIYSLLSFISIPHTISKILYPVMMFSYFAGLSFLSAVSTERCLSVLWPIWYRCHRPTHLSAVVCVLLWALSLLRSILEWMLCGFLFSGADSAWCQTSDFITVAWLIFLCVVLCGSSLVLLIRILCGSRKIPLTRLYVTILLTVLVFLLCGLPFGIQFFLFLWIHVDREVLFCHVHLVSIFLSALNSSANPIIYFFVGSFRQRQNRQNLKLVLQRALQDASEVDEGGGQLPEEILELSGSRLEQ
#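 Material: MrgX1-expressing HEK293 cells; input: 15,000 cells per well; doses: test compound given as first of three sequential additions; schedule: overnight plating before 1 h dye loading; technique: Fluo-4 NW calcium-flux fluorescence, kinetic read; evaluation: baseline-normalised fluorescence change ratio, B-scored; control set: plate-wise positive and negative controls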
# RGS4 act – RGS4 potentiators or activators, primary screen, cell-based, HEK293 M3R inducible RGS4, calcium flux; carbachol calcium flux Fluo4; hits give low values; B-score at 10 µM; 0.92% of 310,000 active; AID 463111, 2010;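 active = B-score of the integrated calcium signal more than 4 SD below the library mean, with starting fluorescence not abnormally high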;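 also: negative B-score means reduced calcium response which marks RGS4 activation or potentiation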
#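 Material: M3R-expressing HEK293 line, RGS4 induced by doxycycline | Schedule: Overnight RGS4 induction, 30 min dye load 37 °C, 20 min compound RT | Measured by: Fluo4 fluorescence kinetic imaging of calcium | Read-out: Integrated calcium ratio converted to B score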
# MrgX1 allo act – positive allosteric modulators of MrgX1, primary screen, HEK293 cells, Fluo-4 calcium flux. Mas-related G-protein coupled receptor member X1 (Homo sapiens), Q96LB2. FDSS; hits give high values. B-score at 10 µM. 0.63% of 310,000 active. AID 588675, 2011;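 active = plate-corrected calcium response at least 3 library SD above typical, normal starting fluorescence, not activating the receptor alone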;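 also: compound read alongside a low EC10 to EC30 dose of BAM8-22 agonist; peak minus trough fluorescence over baseline measured at the second addition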
# RGS4 block – RGS4 inhibitors, primary screen, cell-based, HEK293 M3R inducible RGS4, calcium flux; Regulator of G-protein signaling 4 (Homo sapiens), P49798; Fluo-4 calcium flux; hits give high values; triggered by carbachol at its EC20; B-score at 10 µM; 0.45% of 310,000 active;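 active = B-score, a plate-corrected calcium signal, over three deviations above library mean, with baseline fluorescence within five deviations of library mean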;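 also: RGS4 expression induced by doxycycline in cells with stable M3 receptor; B-score is computed from the integrated fluorescence ratio over baseline after carbachol; higher B-score means a larger calcium signal and so more RGS4 inhibition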
# Target sequence (P49798 whole entry, looked up): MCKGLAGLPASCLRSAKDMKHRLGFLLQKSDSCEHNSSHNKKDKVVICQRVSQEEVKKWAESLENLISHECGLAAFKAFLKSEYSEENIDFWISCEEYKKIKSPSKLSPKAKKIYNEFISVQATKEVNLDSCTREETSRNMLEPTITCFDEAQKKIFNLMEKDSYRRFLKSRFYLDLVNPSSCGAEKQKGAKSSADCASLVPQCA
# MrgX1 antagonist – antagonists of human MrgX1 receptor, primary screen, HEK293 cells, Fluo-4 calcium flux; Mas-related G-protein coupled receptor member X1 (Homo sapiens), Q96LB2; BAM8-22 antagonism; hits give low values; B-score at 10 µM; 1.3% of 310,000 active;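 active = calcium-response B-score plate-corrected more than 3 library SD below zero, starting fluorescence within 5 deviations, no agonist response on first addition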;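 also: peak minus trough fluorescence over baseline after final BAM8-22 challenge near maximal dose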
# MrgX1 antag conf – MrgX1 receptor antagonists, duplicate retest, confirmation, HEK293 cells, Fluo-4 calcium flux; shares compounds with MrgX1 antagonist; BAM8-22 calcium flux; hits give low values; remaining BAM8-22 calcium response % of control (hits give low values), % at 10 µM; 19% of 2,300 active; AID 602420, 2012;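 active = remaining agonist calcium response no higher than 100% minus 3 SD of agonist-only control wells, with starting fluorescence near control levels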;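 also: agonist BAM8-22 given at a near maximal EC90 to ECmax level; peak minus minimum fluorescence divided by baseline after agonist addition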
# HEK293 Ca flux – nonspecific calcium signal in parental HEK293, confirmation, counter-screen for MrgX1 antagonist project, parental HEK293 cells, Fluo-4 calcium flux | shares compounds with MrgX1 antagonist | Fluo-4 calcium fluorescence, FDSS | fluorescence ratio F(max-min)/F0 at 10 µM | 2% of 4,000 active | AID 624111, 2012;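 active = duplicate-averaged calcium fluorescence ratio at least three times the standard deviation of buffer wells, a nonspecific response in parental cells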
# HEK293 Ca counter – calcium response in parental HEK293 cells, primary screen, counter-screen for MrgX1 allosteric activator project, cell-based, Fluo-4 calcium flux, duplicate; Fluo-4 fluorescence ratio; hits give high values; shares compounds with MrgX1 antagonist; fluorescence ratio F(max-min)/F0 at 10 µM; 0.4% of 4,000 active;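 active = calcium fluorescence ratio, averaged over duplicates, at least 3 SD of the buffer-well ratio, meaning a nonspecific response in receptor-free cells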;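 also: untransfected parental HEK293 lacking MrgX1 used as counterscreen for MrgX1 allosteric activators; fluorescence change taken during the second addition on a kinetic imager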
# HEK293 Ca cntr2 – calcium response in parental HEK293 cells, primary screen, counter-screen for MrgX1 agonist project, cell-based, Fluo-4 calcium flux, duplicate, agonist mode. shares compounds with MrgX1 antagonist. Fluo-4 calcium fluorescence (FDSS); hits give high values. fluorescence ratio F(max-min)/F0 at 10 µM. 8.7% of 4,000 active;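 active = calcium fluorescence ratio at least three times the spread of buffer wells, meaning a non-specific response in parental cells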
# Active calls of the source: *; i = inactive; · = not tested or not shown.
SMILES,MrgX1 ag,RGS4 act,MrgX1 allo act,RGS4 block,MrgX1 antagonist,MrgX1 antag conf,HEK293 Ca flux,HEK293 Ca counter,HEK293 Ca cntr2
CC(C)OCCCN(C)C1CCN(S(=O)(=O)c2csc(C(N)=O)c2)CC1,i,i,i,i,i,·,·,·,·
CCOC(=O)NC(NC(=O)OCC)C(=O)c1ccc(F)cc1,i,i,i,i,-5.1*,i,i,i,i
Cn1nc(NC(=O)CC(C)(C)CC(=O)O)c2ccccc21,i,i,i,i,i,·,·,·,·
COc1cccc(CNc2ncc(Br)cc2Br)c1O,i,i,i,i,i,·,·,·,·
Cc1c(C)c2c(OCC(=O)Nc3ccc(CCO)cc3)cc3c(c2oc1=O)CCC(C)(C)O3,i,i,i,i,-6.2*,i,i,i,i
CC(=O)c1ccc(NC(=O)[C@@H]2CCCN2C(=O)OC(C)(C)C)cc1,i,i,i,i,i,·,·,·,·
Cc1ccc(S(=O)(=O)N2CCC(C(=O)N3CCC(C(=O)NCc4cccnc4)CC3)CC2)cc1,i,i,i,i,-6.6*,85%*,i,i,i
Cc1ncc(CO)c(CNc2ccc(-c3nc4ccccc4[nH]3)cc2)c1O,i,i,i,i,i,·,·,·,·
N#Cc1ccc(C(=O)OCC(=O)Nc2ccc(S(N)(=O)=O)cc2)cc1,i,i,i,i,i,·,·,·,·
Cc1ccc(NCc2ccccc2O)cc1,i,i,i,i,i,·,·,·,·
CCN1CCN(CC(=O)N2c3ccccc3Sc3ccccc32)CC1,i,i,i,i,-5.1*,i,i,i,i
CCOC(=O)c1c(C)[nH]c2cc(Br)c(O)cc12,i,i,i,i,-7.4*,73%*,i,i,i
Cc1ccc(C(=O)NC(=S)Nc2ccccc2N2CCCC2)cc1[N+](=O)[O-],i,i,i,i,-23*,i,i,i,i
CCOC(=O)c1[nH]c(=O)[nH]c1CNc1ccccc1C#N,i,i,i,i,i,·,·,·,·
CC1=C(C(=O)c2ccccc2)C(c2ccc(N3CCOCC3)cc2)NC(=O)N1 (stereo not given),i,i,i,i,-8.1*,73%*,i,i,i
COC(=O)c1c(NC(=O)CC2SC(N)=NC2=O)sc2c1CCCC2 (stereo not given),i,i,i,i,i,·,·,·,·
CCOC(=O)Cc1nc(-c2cccc(C(F)(F)F)c2)no1,i,i,i,i,i,·,·,·,·
COc1ccc(C2=NC(C)(C)Cc3cc(OC)c(OC)cc32)cc1,i,i,i,i,i,·,·,·,·
CCOC(=O)C1CCCN(C(=O)Cc2ccc(OC)c(OC)c2)C1 (stereo not given),i,i,i,i,-4.8*,i,i,i,i
